Compound activity deposited in PubChem by several laboratories.
NPY Y2 blocker: blocks the human neuropeptide Y Y2 receptor | P49146 | NPY-Y2 expressing cells, antagonist mode | inhibition, % at 2.7 µM | 0.99% of 140,000 active | AID 793; in the data active = inhibition above about 17%;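 note: 0% = vehicle with agonist challenge and 100% = reference antagonist with challenge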
Cl transport mod: modulates chloride dependent transport by human KCC2; KCC2 cells, thallium flux FluoZin-2 fluorescence; AID 1456; B-score of Tl+ flux slope (higher = more flux/activation; lower = inhibition) at 10 µM; 2.2% of 190,000 active;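 active = thallium flux slope and its plate-corrected score both differing from the plate sample mean at a set confidence after two filtering rounds, in either direction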;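 note: slope of fluorescence scaled to starting intensity during 10 to 20 s after thallium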
Target sequence (Q9H2X9 whole entry, looked up): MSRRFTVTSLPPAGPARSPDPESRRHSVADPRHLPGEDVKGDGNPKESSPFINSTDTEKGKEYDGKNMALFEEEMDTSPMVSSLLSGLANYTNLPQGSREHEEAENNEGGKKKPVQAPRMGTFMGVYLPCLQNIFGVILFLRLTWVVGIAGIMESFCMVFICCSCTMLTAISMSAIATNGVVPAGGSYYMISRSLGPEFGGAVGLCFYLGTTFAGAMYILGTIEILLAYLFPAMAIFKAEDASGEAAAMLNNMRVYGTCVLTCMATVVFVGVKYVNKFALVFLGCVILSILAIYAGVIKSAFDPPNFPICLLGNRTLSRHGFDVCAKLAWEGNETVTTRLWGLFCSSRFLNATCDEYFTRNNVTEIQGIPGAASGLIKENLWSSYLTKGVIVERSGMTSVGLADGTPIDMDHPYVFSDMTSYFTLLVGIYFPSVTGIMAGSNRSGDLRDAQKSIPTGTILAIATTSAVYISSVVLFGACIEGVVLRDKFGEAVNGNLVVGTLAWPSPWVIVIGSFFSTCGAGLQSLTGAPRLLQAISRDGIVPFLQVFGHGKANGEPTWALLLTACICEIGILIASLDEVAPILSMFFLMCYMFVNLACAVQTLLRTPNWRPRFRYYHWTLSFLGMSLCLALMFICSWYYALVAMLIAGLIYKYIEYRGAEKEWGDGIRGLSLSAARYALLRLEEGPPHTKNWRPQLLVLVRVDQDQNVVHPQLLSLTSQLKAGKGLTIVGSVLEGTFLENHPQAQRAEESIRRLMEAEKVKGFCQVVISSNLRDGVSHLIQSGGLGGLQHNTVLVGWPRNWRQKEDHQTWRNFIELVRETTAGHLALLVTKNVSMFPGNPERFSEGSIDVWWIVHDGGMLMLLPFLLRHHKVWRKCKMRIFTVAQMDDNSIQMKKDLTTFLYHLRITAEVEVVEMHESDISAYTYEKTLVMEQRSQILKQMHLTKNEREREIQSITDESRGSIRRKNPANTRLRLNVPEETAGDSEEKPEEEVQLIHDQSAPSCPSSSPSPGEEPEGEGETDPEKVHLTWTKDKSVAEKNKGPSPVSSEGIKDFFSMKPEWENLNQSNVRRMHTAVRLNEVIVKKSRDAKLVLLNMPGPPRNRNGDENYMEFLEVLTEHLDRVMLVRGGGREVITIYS
NPY-Y1 antag: blocks the human neuropeptide Y Y1 receptor; HEK293-CNG Y1 cells, membrane potential fluorescence; NPY at EC95, then isoproterenol; inhibition, % at 3.6 µM; 1% of 200,000 active;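 active = inhibition above the campaign mean inhibition of all tested compounds plus 3 SD, cut at about 20% in these data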;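 note: 0% = DMSO wells given NPY plus isoproterenol and 100% = isoproterenol alone without NPY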
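System: HEK293 cells with Y1 receptor plus CNG channel / Probe or stimulus: NPY 25 nM then isoproterenol 1 µM plus Ro 20-1724 25 µM / Compound: one concentration, 3.6 µM, in 0.4% DMSO / Schedule: compound incubation 1 h at room temperature, readout 45 min post-stimulation / Measured by: membrane potential fluorescence / Read-out: % inhibition of NPY effect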
Furin inhibitor: human furin inhibition. inhibition, % at 20 µM or 30 µM. 0.061% of 220,000 active. P09958. purified furin, fluorogenic substrate cleavage; in the data active = inhibition above about 25%
NPY-Y2 PAM-ag: potentiators or agonists of human neuropeptide Y receptor Y2; P49146; cells expressing NPY-Y2, potentiator/agonist read-out; activation, % at 3.6 µM; 0.45% of 220,000 active; AID 1359; in the data active = activation above about 27%;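 note: cells stimulated with NPY near EC25 plus isoproterenol at EC100; 0% = vehicle plus submaximal agonist and 100% = vehicle plus saturating agonist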
NPY1 pot ag: potentiators or agonists of human neuropeptide Y receptor Y1. NPY-Y1 expressing cells, potentiator/agonist activation. activation, % at 3.6 µM. 0.37% of 220,000 active. AID 1304; in the data active = activation above about 33%, passing the limit was not always enough;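 note: cells stimulated with NPY at EC10 then isoproterenol at EC100; 0% = low agonist plus stimulus and 100% = saturating agonist plus stimulus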
KCC2 sec1: confirmation of human KCC2 transport modulators; normalised thallium flux (F/F0 slope) at 10 µM; 15% of 3,700 active; shares compounds with Cl transport mod; HEK293-KCC2, thallium flux, FluoZin2 fluorescence; active compounds read high;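 active = thallium flux slope above the same plate's solvent-only control mean plus 3 SD; inconclusive = the two replicate wells disagree; inactive = no significant difference from solvent-only control wells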
KCC2 bumet counter: thallium flux despite bumetanide block in KCC2 cells, secondary assay 3 | shares compounds with Cl transport mod | HEK293-KCC2 + bumetanide/ouabain, thallium flux FluoZin2; active compounds read high | normalized thallium flux at 10 µM | 49% of 3,700 active | AID 1714;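 active = thallium entry rate above the same plate's blocked-transporter control wells by more than 3 SD; inconclusive = the two repeat wells disagree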;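 note: raw slope of fluorescence over initial fluorescence between 10 and 20 s after thallium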
KCC2 sec2: confirmation of human KCC2 transport modulators. shares compounds with Cl transport mod. HEK293-KCC2, thallium flux FluoZin2 fluorescence; actives lie on both sides; F/F0 rise rate, 10–20 s post-thallium. normalized thallium flux at 10 µM. 23% of 3,700 active. AID 1715;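 active = thallium flux slope more than 3 SD above or below the plate's solvent-only control mean, mostly below; inconclusive = the two repeat wells disagreed; inactive = no significant shift from solvent-only controls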;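 note: raw slope with 0.1% DMSO as baseline and bumetanide as block control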
HEK293 Tl flux: acts in parental HEK cells, KCC2 counter-screen. AID 1716. 46% of 3,700 active. HEK293 parental cells, thallium flux FluoZin2, ouabain; baseline-ratio fluorescence slope, 10–20 s after thallium. shares compounds with Cl transport mod. thallium flux rate (normalised fluorescence) at 10 µM;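 active = thallium flux rate significantly above the same plate's solvent-only control wells, beyond their mean plus 3 SD; inconclusive = the two replicate wells gave conflicting results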
KCC2 ouabain: confirmation of human KCC2 modulators with ouabain | shares compounds with Cl transport mod | HEK293-KCC2, thallium flux FluoZin2 fluorescence; bidirectional: low = inhibitor, high = activator | raw Tl+ flux slope (below DMSO = inhibition, above = activation) at 10 µM | 48% of 3,700 active | AID 1717;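 active = thallium flux slope beyond 3 SD from same-plate DMSO control mean in most replicates, usually higher, sometimes lower; inconclusive = repeat tests gave conflicting results; inactive = no significant difference from controls in most replicates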;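 note: slope of initial-normalized fluorescence between seconds 10 and 20 after thallium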
HEK293 Tl flux2: acts in parental HEK cells, second KCC2 counter-screen. thallium flux slope at 10 µM. shares compounds with Cl transport mod. 33% of 3,700 active. HEK293 parental, thallium flux FluoZin-2 fluorescence slope;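 active = thallium flux slope above the same plate's solvent-control mean plus 3 SD in both duplicate wells; inconclusive = duplicate wells that disagreed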;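 note: run without ouabain in cells lacking the KCC2 cotransporter; slope of fluorescence scaled to its starting value between 10 and 20 s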
* hit, by the source's call; ? = inconclusive; . = no result shown. This is a sample that favours compounds with a hit; in the whole collection about 3.7% have one here.

SMILES	NPY Y2 blocker	Cl transport mod	NPY-Y1 antag	Furin inhibitor	NPY-Y2 PAM-ag	NPY1 pot ag	KCC2 sec1	KCC2 bumet counter	KCC2 sec2	HEK293 Tl flux	KCC2 ouabain	HEK293 Tl flux2
Cc1occc1C(=O)N/N=C/c1ccc(Br)s1	.	78.4*	0.4	-10.2	-36.6	2.4	?	0.0297*	0.0316	0.0363*	0.0523*	0.0216*
O=C(COC(=O)c1cc(-c2ccccn2)nc2ccccc12)Nc1ncc(C(F)(F)F)cc1Cl	.	0.149	.	-7.6	-1.2	-3.3	.	.	.	.	.	.
CC(C)c1ccc(OCC(=O)NNC(=O)c2cnccn2)cc1	.	5.71*	.	-18.0	-3.3	3.7	0.00764	0.0109*	0.0333	0.0118*	0.0241*	0.0154*
CCN(CC)c1ccc2cc(-c3nc4ccccc4[nH]3)c(=O)oc2c1	0.2	.	8.5	3.6	7.5	-6.1	.	.	.	.	.	.
CSc1ccccc1NC(=O)c1cc(C(C)C)on1	3.0	.	2.9	-11.7	-6.0	-15.3	0.00809	0.00421	0.0282	0.00734	0.0174	0.00994
COc1cccc(C(=O)Nc2nnc(-c3cccs3)o2)c1	7.5	5.31*	6.9	-1.6	-12.7	-6.1	0.00652	0.0228*	0.0337	0.018*	0.029*	0.0164*
CC(C)(C)OC(=O)N1CCC(CNC(=O)c2ccc(F)cc2)CC1	.	0.0569	.	-23.1	-26.9	-13.9	.	.	.	.	.	.
O=C(COC(=O)c1cccnc1Cl)Nc1nc(-c2ccccc2)cs1	3.9	-5.34*	3.5	-8.4	1.8	-1.0	0.0056*	0.00626	0.0286	0.00677	0.0409*	0.00997
O=c1c2ccccc2nnn1Cc1ccccn1	2.1	-4.98*	-0.5	-12.8	14.8	-5.6	0.0106	?	0.033	0.00759	0.0221	0.0105
COc1ccc(NC(=O)c2ccccc2C)c(OC)c1	3.9	0.974	-1.1	-14.4	-28.5	-0.7	.	.	.	.	.	.
O=S(=O)(NCc1csc(-c2cccs2)n1)c1cccc(C(F)(F)F)c1	.	-5.4*	.	-8.3	-3.7	-3.9	?	0.00357	0.0187*	0.0058*	0.0101*	?
O=C(CSCc1ccc(Cl)cc1)Nc1ccccc1O	.	0.109	-3.0	-21.8	9.0	0.5	.	.	.	.	.	.
O=C(CCc1nnc(COc2ccccc2)o1)NCc1ccccc1C(F)(F)F	.	-3.19*	3.7	-20.1	-5.5	-3.2	0.00739	0.00627	0.0359	0.00389	0.0167*	0.0109
CC(=O)Nc1cccc(Cn2cccn2)c1	1.0	.	-8.6	5.1	20.3	8.2	.	.	.	.	.	.
Cc1ccc2nc(NC(=O)Cc3cccs3)sc2c1	-3.8	.	-11.0	-9.0	21.2	31.8	.	.	.	.	.	.
COc1ccccc1N1CCN(C2CCN(C(=O)COc3ccccc3)CC2)CC1	.	-0.284	2.6	-15.9	-15.0	-14.6	.	.	.	.	.	.
O=C(CSc1nnc(-c2cccs2)n1CC1CCCO1)c1cc2ccccc2o1 (stereo unspecified)	0.7	-3.28*	14.3	-22.2	11.0	6.9	0.00584	0.0049	0.0267	0.00705	0.0166	0.0098
CC(C)C(NC(=O)c1ccc(F)cc1)C(=O)NCC1CCCO1 (stereo unspecified)	.	-0.0294	.	-19.1	-8.5	12.2	.	.	.	.	.	.
CN1C(=O)C(=C2CCCCCC2)SC1=S	1.4	.	-2.4	-18.4	2.5	6.4	.	.	.	.	.	.
COc1ccc(NC(=O)CSc2nnc(CCC(=O)Nc3ccc(C)c(Cl)c3)n2C)cc1	1.0	.	-0.6	-20.1	15.3	14.5	.	.	.	.	.	.
CC1CCCCN1c1nc2nonc2nc1N1CCCCC1C (stereo unspecified)	6.0	-1.09	7.1	-15.7	5.0	17.9	.	.	.	.	.	.
CC1CCCCN1CCn1c(=S)[nH]c2ncccc2c1=O (stereo unspecified)	7.0	.	-1.2	-11.0	-7.0	-4.2	.	.	.	.	.	.
COc1ccc(N(CC(=O)Nc2ccc(C)c(C)c2)S(=O)(=O)c2c(C)n[nH]c2C)cc1	-1.5	.	-6.8	3.9	4.6	-1.8	0.00671	?	0.0256*	0.00699	?	0.0109
CC(SCc1ccccc1)C(=O)Nc1ccc(F)cc1 (stereo unspecified)	.	-0.379	0.1	-5.6	-3.5	-12.0	.	.	.	.	.	.
Cc1cc(Cl)ccc1OCc1n[nH]c(=S)n1C1CCCCC1	3.8	15.6*	0.6	-6.4	2.4	12.7	0.0072	0.0409*	0.0488*	0.0403*	0.0365*	0.0312*
SMILES	NPY Y2 blocker	Cl transport mod	NPY-Y1 antag	Furin inhibitor	NPY-Y2 PAM-ag	NPY1 pot ag	KCC2 sec1	KCC2 bumet counter	KCC2 sec2	HEK293 Tl flux	KCC2 ouabain	HEK293 Tl flux2
CCOC(=O)c1c(C)[nH]c(=S)c(C#N)c1-c1ccc(OC)cc1	2.4	-1.46	6.9	15.3	4.3	-1.9	.	.	.	.	.	.
CC(=O)c1c(C)cc(C)c(CSc2nnc(-c3ccco3)o2)c1C	1.8	6.02*	-0.9	-20.6	-6.7	-8.6	0.00583	0.00411	?	?	0.0181	0.00973
C=CCn1c(-c2cccc3ccccc23)n[nH]c1=S	3.8	1.16	6.0	-1.3	-6.0	1.2	.	.	.	.	.	.
CCN(CC)CCNC(=S)Nc1ccc(F)cc1	.	-0.767	-9.3	-16.3	1.1	-22.2	.	.	.	.	.	.
O=C(Cc1ccc(-n2cccc2)cc1)NC1CCCCCC1	1.1	-4.16*	-2.9	-3.1	-26.4	-13.9	0.00651	0.00439	?	0.00715	0.0157	0.0103
S=c1[nH]nc(-c2ccco2)n1/N=C/c1cccc(Cl)c1	.	9.19*	.	-19.8	-25.9	-17.8	0.0179	0.0139*	0.0312	0.0123*	0.0219*	0.0155*
O=C(O)c1ccc(NC2=C(Cl)C(=O)c3ccccc3C2=O)cc1	.	-6.5*	.	-2.0	-24.8	-24.4	0.0105	0.00935*	0.0352	0.00358	0.0171*	0.0113
CC1CCCCN1C(=O)CSc1ccc(-c2ccc(F)cc2)nn1 (stereo unspecified)	0.6	.	-1.0	-5.6	-12.5	-27.4	0.0104	0.00636	0.0282*	0.00436	0.017*	0.0112
CCOC(=O)C1CSC(CC(=O)Nc2ccc(OC(F)(F)F)cc2)C(=O)N1 (stereo unspecified)	.	-0.366	.	-5.6	-21.4	18.7	.	.	.	.	.	.
